How the values were obtained:
Felis catus = organism: Felis catus; test: Antagonistic effect of compound on peripheral vascular resistance was measured as KB in cats; assay type: functional
How it was run: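 Reserpinized (5 mg/kg, 18 h prior), pentobarbital-anesthetized, vagotomized, ventilated cats. One hind leg perfused with the animal's own blood via the femoral artery at a constant flow above 10 mL/min; resistance read as perfusion pressure. Compound infused iv for 10 min in five stepwise concentrations, each followed by ia isoprenaline at about 80%-maximal dose. KB assumes competitive antagonism.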

[1] = target: Beta-1 adrenergic receptor (Homo sapiens) (UniProt P08588); test: Agonistic effect of compound against beta-1-adrenergic receptor given as geometric mean (KA) of effect on heart rate; assay type: functional; details: Felis catus
Sequence of Beta-1 adrenergic receptor (Homo sapiens) (P08588 whole entry, looked up, the tested form may be a part): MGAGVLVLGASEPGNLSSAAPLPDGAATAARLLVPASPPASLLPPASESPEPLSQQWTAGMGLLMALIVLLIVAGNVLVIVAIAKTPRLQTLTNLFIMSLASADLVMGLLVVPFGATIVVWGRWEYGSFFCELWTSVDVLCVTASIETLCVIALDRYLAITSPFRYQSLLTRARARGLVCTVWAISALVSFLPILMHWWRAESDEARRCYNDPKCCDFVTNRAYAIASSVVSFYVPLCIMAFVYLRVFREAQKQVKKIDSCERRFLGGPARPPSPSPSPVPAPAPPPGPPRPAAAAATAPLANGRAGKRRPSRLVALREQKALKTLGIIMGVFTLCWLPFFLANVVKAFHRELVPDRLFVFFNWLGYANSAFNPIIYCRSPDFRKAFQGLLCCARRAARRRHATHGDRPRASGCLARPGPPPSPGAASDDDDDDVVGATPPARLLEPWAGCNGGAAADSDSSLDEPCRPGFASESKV
How it was run: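 Cats of either sex (2.6–3.2 kg), starved 24 h, given reserpine 5 mg/kg 18 h before; pentobarbital 30 mg/kg ip, then 0.1 mg/min/kg infusion; ventilated, bilaterally vagotomized. Heart rate triggered from carotid pressure. Compound infused iv for 10 min at 1.0 mL/min in five rising concentrations. KA taken as the dose giving a semimaximal heart-rate increase.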

[2] = target: Beta-1 adrenergic receptor (Homo sapiens) (UniProt P08588); test: Intrinsic activity of compound against beta-1-adrenergic receptor given as percent of maximal heart rate by iv injection of supramaximal doses of isoprenaline (IPR); assay type: functional, organism-based; details: Felis catus

SMILES | KB (Felis catus) [µM/kg] | KA [1] [µM/kg] | Intrinsic activity [2] [%]
Cc1ccc(OCCC(O)CNC(C)C)cc1.Cl (stereo unspecified) | 1.82 | – | –
COCCc1ccc(C(O)CNC(C)C)cc1.Cl (stereo unspecified) | 23.6 | 0.536 | 22.5
COc1ccc(OCC(O)CNC(C)C)cc1.Cl (stereo unspecified) | 3.42 | 0.119 | 81.2
COCc1ccc(CC(O)CNC(C)C)cc1.Cl (stereo unspecified) | 6.1 | – | –
COc1ccc(CCC(O)CNC(C)C)cc1.Cl (stereo unspecified) | 30.8 | – | 4.5
COCCc1ccc(OCC(O)CNC(C)C)cc1.Cl (stereo unspecified) | 0.87 | – | –

Source: ChEMBL document CHEMBL1121816, “Adrenoceptor blocking agents. Compounds related to metoprolol” (1981)
